Many of the other results were omitted from the sample, so hits are more common in it than they were.
Biofilm kill mix = mixtures killing C. albicans biofilm; C. albicans biofilm persisters + clotrimazole, fluorescence viability; primary screen in compound mixtures of four per well; inhibition, % at 7.6 µM; actives 0.02% (n = 120,000);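 active = inhibition above 30.3% in the primary screen of four-compound pools, then above 30% when the compound was retested; inconclusive = passed the primary limit but could not be retested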;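 also: compounds exposed to preformed 24 h biofilms for 48 h; 0% = untreated biofilm control and 100% = clotrimazole plus chlorhexidine kill blank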
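Assay system: C. albicans biofilms / Medium: RPMI/MOPS medium, pH 7.0 / Schedule: biofilm formation 24 h, compound exposure 48 h, 37 °C / Measured by: Alamar Blue fluorescence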
ROMK mod = modulates human ROMK potassium channel activity. P48048. Tet-inducible ROMK, thallium flux fluorescence; actives lie on both sides. B-score at 10 µM. actives 2% (n = 130,000);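 active = signal ratio slope over the read window, or its plate-corrected B-score, at least 3 SD from the plate mean, either direction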;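 also: B-score of the F/F0 ratio slope over 7 to 12 s after thallium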
Target sequence (P48048 whole entry, looked up): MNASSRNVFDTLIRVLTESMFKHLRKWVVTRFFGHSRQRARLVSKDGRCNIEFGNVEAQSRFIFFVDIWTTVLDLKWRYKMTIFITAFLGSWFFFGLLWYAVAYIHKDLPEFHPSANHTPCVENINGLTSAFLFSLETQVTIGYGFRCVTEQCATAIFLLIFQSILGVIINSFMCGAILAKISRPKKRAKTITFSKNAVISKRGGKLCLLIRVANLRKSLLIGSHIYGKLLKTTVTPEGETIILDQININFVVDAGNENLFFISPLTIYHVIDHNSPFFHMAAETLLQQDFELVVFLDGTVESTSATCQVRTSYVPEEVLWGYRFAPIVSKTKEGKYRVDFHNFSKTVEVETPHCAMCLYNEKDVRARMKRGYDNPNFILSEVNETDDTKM
ROMK retest = retested hit modulating human ROMK potassium channel; shares compounds with ROMK mod; ROMK thallium flux, fluorescence ratio; active compounds read low; normalized thallium flux (F/F0 slope) at 10 µM; actives 54% (n = 3,000); AID 1917;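 active = Flux at 10 µM at least 3 SD below or above vehicle control mean in one or both replicates; inconclusive = no clear call, values can overlap the other calls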
An asterisk follows results filed as active; ? = inconclusive; · = not tested or not shown.

SMILES	Biofilm kill mix	ROMK mod	ROMK retest
Cn1cnnc1Sc1ccc(/C=C(\CC(=O)O)c2nc3ccccc3s2)cc1[N+](=O)[O-]	14	·	·
Cc1c(Cl)cccc1N/C(SCC(=O)N1CCCCCC1)=C(/C#N)c1nc2ccccc2s1	8	-0.16	·
Cc1cccc(N(C(=O)CCC(=O)Nc2cc(C)on2)C(C(=O)NC2CCCC2)c2ccc(C)o2)c1 (stereo unspecified)	27	-0.31	·
N=c1ccn(Cc2ccc([N+](=O)[O-])cc2)cc1	22	-0.22	·
CN(C)c1nc2ccccc2n(C)c1=O	1	0.25	·
Cc1cc(N)n(-c2ncnc3scc(-c4ccccc4)c23)n1	·	1.6*	0.08
CCOC(=O)C1=C(C)N=C2SC(C(=O)OC)=CC(=O)N2C1c1ccc(OC)cc1 (stereo unspecified)	15	-4.5*	0.054*
CCOC(=O)c1c(NC(=O)C[n+]2ccc(Cc3ccccc3)cc2)sc(C)c1C	19	-3.8*	0.061*
O=C1c2ccccc2-c2onc3ccc(N4CCCC4)c1c23	11	-5.6*	0.06*
Cc1cccn2c(CNC3CCCc4ccccc43)c(C(=O)N3CCCCC3)nc12 (stereo unspecified)	24	-3*	0.061*
C=CCNC(=O)/C(C#N)=C/c1ccc2c(c1)OCCO2	16	-0.42	·
O=C1CCCC2=C1C(c1ccc(O)c(Br)c1)C1=C(CCCC1=O)N2c1ccccc1	10	0.34	·
Cc1ccc(NNC(=O)CCc2ccccc2)c(C)c1	13	·	·
CC(=O)c1c(C)nn(C(C)CC(=O)O)c1C (stereo unspecified)	·	·	0.076
Cc1ccc(SC(C)c2nc(-c3ccncc3)no2)cc1 (stereo unspecified)	·	-3.1*	0.067*
COc1ccc(N2CCN(CC(O)COc3ccc4c(c3)CCC4)CC2)cc1 (stereo unspecified)	·	-4.5*	0.061*
Cc1ccc(/C=C2\SC(=S)N(CCCC(=O)Nc3ccccn3)C2=O)cc1	·	·	0.074
Brc1ccc(OCc2nnc(SCC3CCCCC3)o2)cc1	22	-0.35	·
Cc1nn(-c2ccccc2)c(N)c1N=Nc1ccccc1	23	·	·
Cc1ccc(SCCC(=O)OCC(=O)Nc2ccc(S(N)(=O)=O)cc2)cc1	14	·	·
COCCNC(=O)C(=O)NCC1OCCN1C(=O)c1ccc(Cl)cc1 (stereo unspecified)	9	0.44	·
CCOC(=O)N/N=C/c1cc(C)n(-c2ccccc2)c1C	9	2.4*	0.09
Cc1[nH]c2ccccc2c1CN1CCC(CO)(Cc2ccccc2)CC1	-3	-1.5	·
CCCCNC(=O)C(C#N)c1nc2ccccc2nc1N1CCN(Cc2ccc3c(c2)OCO3)CC1 (stereo unspecified)	·	-0.021	·
CCC[N+](CC#Cc1ccccc1)(CCC)CC(=O)OC	7	0.26	·
SMILES	Biofilm kill mix	ROMK mod	ROMK retest
COc1ccc(/C(C)=C2\SC(=S)N(CCC(=O)O)C2=O)cc1	·	3.1*	0.076
CNC(=S)n1cnc(N)n1	11	·	·
Cc1c(CCOC(=O)c2ccccc2)sc[n+]1Cc1ccccc1	23	-0.11	·
Cc1c(CCOC(=O)CC23CC4CC(CC(C4)C2)C3)sc[n+]1CC(=O)c1ccc(Br)cc1	·	-6*	0.045*
OCCC1CN(Cc2ccccc2-c2ccco2)CCN1C1CCCC1 (stereo unspecified)	4	-4*	0.051*
CC(C)CC1(C)N=C(c2ccccc2)C(=S)N1 (stereo unspecified)	19	-3.2*	0.057*
O=C(N/N=C/c1ccco1)c1cc(-c2ccc3ccccc3c2)n[nH]1	·	-0.95	·
Cc1ccc(Cl)cc1N1CCN(S(=O)(=O)c2cccc(S(=O)(=O)N3CCCC3)c2)CC1	·	-3.3*	0.07
Cc1ccc(C)c(OCC(O)CN2CCC(CN3C(=O)c4cccc5cccc(c45)C3=O)CC2)c1 (stereo unspecified)	6	-4.7*	?
Cn1c(SCC(=O)Nc2ccccc2)nc2c([nH]c3ccccc32)c1=O	17	-0.45	·
CCOC(=O)/C(=C\c1cccc(O)c1)c1nc2sc(C)c(C)c2c(=O)[nH]1	4	-4.1*	0.058*
Cc1ccc(-n2c(C)nn(Cc3ccc([N+](=O)[O-])cc3)c2=O)cc1	18	-0.3	·
CCOc1ccccc1NC(=O)c1cc(C(=O)c2cc(OC)ccc2O)coc1=N	9	-0.77	·
COc1ccc(CC(=O)N2CCN(c3ccc(C4=NNC(=O)CC4C)cc3)CC2)cc1 (stereo unspecified)	·	0.26	·
CCN1CCN(C(=O)CN(c2ccc(C)cc2)S(C)(=O)=O)CC1	·	0.5	·
CC1(C)CC(=O)c2c(Cc3ccccc3)noc2C1	9	-0.001	·
CC1=NN(c2nc(-c3ccccc3)cs2)C(=O)C1N=Nc1ccccc1 (stereo unspecified)	15	-0.00013	·
Clc1ccc2nc3ccccn3c2c1	·	3.6*	0.092
Cc1ccc(S(=O)(=O)Nc2nc3c(s2)C(=O)CC(C)(C)C3)cc1	16	0.076	·
CC1=CC2=NC(=O)/C(=C\c3cccn3CCOc3cccc(C)c3)C(=N)N2O1	16	-0.33	·
O=C(Cn1c(CC(=O)N2CCOCC2)nc2ccccc21)Nc1ccc2c(c1)OC(F)(F)O2	·	-0.8	·
O=C(O)CCCN1C(=O)/C(=C/c2ccncc2)SC1=S	22	-2.1	·
COc1ccc(-c2cnc(SCC(=O)Nc3ccc4c(c3)OCO4)n2Cc2ccco2)cc1	·	-1.7	·
CS(=O)c1ccccc1COC(=O)Nc1ccccc1 (stereo unspecified)	12	-0.58	·
Cc1ccc(N/C=C(\C#N)S(=O)(=O)c2ccccc2)cc1	1	2.5*	0.078
SMILES	Biofilm kill mix	ROMK mod	ROMK retest
O=C(Nc1nc2c(F)cc(F)cc2s1)C1CC(=O)N(Cc2ccco2)C1 (stereo unspecified)	3	·	·
O=C(OCc1nc2ccccc2[n+]([O-])c1C(=O)c1ccccc1)c1ccco1	18	0.032	·
O=C(/C=C/c1ccc([N+](=O)[O-])cc1)N(c1ccccn1)C1CCCCC1	14	5.7*	0.076
OC(C#CCCN1CCCCC1)(c1ccccc1)c1ccccc1	15	·	·
CCc1ccc(-n2c(SCC(=O)Nc3cccc(S(=O)(=O)NC4=NCCCCC4)c3)nc3ccccc3c2=O)cc1	0	-2.7*	?
Cc1ccc(C)c(N(Cc2ccccc2F)S(C)(=O)=O)c1	5	1.4	·
O=C(Nc1nc(-c2cc(F)ccc2F)cs1)C1=NN(c2ccccc2)C(=O)CC1	-3	0.26	·
CC(c1nc2ccccc2c(=O)[nH]1)N1CCOCC1 (stereo unspecified)	9	-0.0045	·
OCC1(CCCc2ccccc2)CCN(Cc2cc(F)ccc2F)CC1	-5	-2.6	·
Cc1ccc(Cn2c(=N)n(CC(=O)c3ccc([N+](=O)[O-])cc3)c3ccccc32)cc1	15	·	·
COC(=O)C1=C(C)NC(C)=C(C(=O)OC)C1c1ccc(-c2cccc(Cl)c2Cl)o1	22	·	·
O=c1[nH]c2cc3c(cc2cc1CN(CCO)S(=O)(=O)c1ccccc1Cl)OCCO3	·	0.67	·
Cc1cc(C(=O)OCC(=O)NCc2ccco2)c(C)n1-c1ccc(F)cc1	·	5.1*	0.09
N#CC(C#N)=C1C=CC=CN1/C(=C\c1ccccc1)C(=O)c1cccs1	11	·	0.057*
CC(C)c1nc(SCC(=O)NCc2ccccc2)n[nH]1	·	-0.094	·

High-throughput results from PubChem BioAssay.
